Experimental data as given in ChEMBL document CHEMBL1926657, “Novel bioactive metabolites of dipyrone (metamizol)” (Bioorg Med Chem, 2012).
Blank lines part the entries; values can stand above or below the compound they belong to. Active and inactive are the calls of the source. The rule behind the calls is not given here.

Assays:
[1] = molecular target: T1, Transient receptor potential cation channel subfamily V member 1 (Homo sapiens, UniProt Q8NER1); assay: Agonist activity at TRPV1; type: functional
T1 sequence (Q8NER1 whole entry): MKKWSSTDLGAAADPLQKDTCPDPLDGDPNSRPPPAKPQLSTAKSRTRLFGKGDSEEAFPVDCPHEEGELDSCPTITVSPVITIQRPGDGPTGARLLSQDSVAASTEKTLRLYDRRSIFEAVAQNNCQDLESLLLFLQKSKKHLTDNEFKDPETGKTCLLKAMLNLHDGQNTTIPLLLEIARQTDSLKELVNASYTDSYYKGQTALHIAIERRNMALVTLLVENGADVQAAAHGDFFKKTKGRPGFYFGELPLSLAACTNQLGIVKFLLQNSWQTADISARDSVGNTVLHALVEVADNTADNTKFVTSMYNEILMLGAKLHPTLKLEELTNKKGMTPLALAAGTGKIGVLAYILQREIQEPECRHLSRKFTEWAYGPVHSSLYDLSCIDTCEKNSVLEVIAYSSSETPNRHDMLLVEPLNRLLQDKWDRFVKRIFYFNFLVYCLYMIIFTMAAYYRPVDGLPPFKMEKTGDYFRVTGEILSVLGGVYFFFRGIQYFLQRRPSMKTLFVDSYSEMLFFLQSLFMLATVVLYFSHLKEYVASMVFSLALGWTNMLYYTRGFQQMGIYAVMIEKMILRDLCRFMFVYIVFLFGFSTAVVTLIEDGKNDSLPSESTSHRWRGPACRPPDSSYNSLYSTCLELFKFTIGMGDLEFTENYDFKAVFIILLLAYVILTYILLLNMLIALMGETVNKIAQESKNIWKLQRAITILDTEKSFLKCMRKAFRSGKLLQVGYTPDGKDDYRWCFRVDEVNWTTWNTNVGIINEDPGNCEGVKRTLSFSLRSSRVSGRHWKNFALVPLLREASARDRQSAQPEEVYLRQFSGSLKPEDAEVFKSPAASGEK

Cannabinoid receptor 2 = Cannabinoid receptor 2 (Homo sapiens, UniProt P34972); assay: Displacement of [3H]CP-55940 from human recombinant CB2 receptor expressed in HEK cells; type: cell-based, HEK293
Cannabinoid receptor 2, sequence (P34972 whole entry): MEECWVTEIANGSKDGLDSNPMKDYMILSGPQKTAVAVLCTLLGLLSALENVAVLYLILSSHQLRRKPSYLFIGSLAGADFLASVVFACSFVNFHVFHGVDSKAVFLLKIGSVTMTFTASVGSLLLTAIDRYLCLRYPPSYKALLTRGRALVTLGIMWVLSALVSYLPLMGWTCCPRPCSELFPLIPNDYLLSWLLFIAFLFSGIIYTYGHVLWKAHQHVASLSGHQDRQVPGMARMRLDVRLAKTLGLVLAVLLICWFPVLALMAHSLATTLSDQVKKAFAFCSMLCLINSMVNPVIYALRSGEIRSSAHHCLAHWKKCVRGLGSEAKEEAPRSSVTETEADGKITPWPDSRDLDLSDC

Mus musculus [2] = species: Mus musculus; assay: Inhibition of COX-mediated PGE2 production in C57BL/6 mouse brain homogenate at 100 nM to 100 uM; type: tissue-based
Method in brief: (§1)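 Mouse brain homogenate (20 µg) made on ice in 50 mM Tris pH 7.4 with 1 mM phenol and protease inhibitors, then incubated with inhibitor or vehicle. Reaction started with 150 µM arachidonic acid at 37°C, stopped after 5 min by acidifying to pH 2.5 with 1% formic acid. Prostanoids extracted in ethyl acetate/hexane (7:1), and PGE2 or 6-keto-PGF1α quantified by GC-MS/MS.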

Cannabinoid receptor 1 = Cannabinoid receptor 1 (Homo sapiens, UniProt P21554); assay: Displacement of [3H]CP-55940 from human recombinant CB1 receptor expressed in HEK cells; type: cell-based, HEK293
Cannabinoid receptor 1, sequence (P21554 whole entry): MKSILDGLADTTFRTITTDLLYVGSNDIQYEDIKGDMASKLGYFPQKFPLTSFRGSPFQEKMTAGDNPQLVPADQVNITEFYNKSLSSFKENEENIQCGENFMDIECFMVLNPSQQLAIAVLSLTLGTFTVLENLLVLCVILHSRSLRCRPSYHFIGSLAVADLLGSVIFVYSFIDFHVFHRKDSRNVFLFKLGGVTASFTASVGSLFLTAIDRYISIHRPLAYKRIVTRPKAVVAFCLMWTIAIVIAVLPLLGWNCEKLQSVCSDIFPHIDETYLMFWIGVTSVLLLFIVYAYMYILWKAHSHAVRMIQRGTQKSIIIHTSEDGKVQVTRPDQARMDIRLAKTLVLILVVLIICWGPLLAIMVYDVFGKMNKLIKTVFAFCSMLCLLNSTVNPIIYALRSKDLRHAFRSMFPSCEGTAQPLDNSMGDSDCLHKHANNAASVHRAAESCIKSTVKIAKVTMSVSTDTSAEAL

[3] = molecular target: T1, Transient receptor potential cation channel subfamily V member 1; assay: Inhibition of TRPV1
Mus musculus [4] = species: Mus musculus; assay: Inhibition of PGE2 production in LPS-stimulated COX-1 knockout C57BL/6 mouse brain homogenate at 0.8 uM measured after 6 hrs; type: functional
Method in brief: (§2)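 COX-1−/− or COX-2−/− mice injected i.p. with LPS 50 µg kg−1; brains taken 6 h later and homogenised in Tris pH 7.4/phenol/protease-inhibitor buffer. COX activity measured with inhibitor or vehicle: 150 µM arachidonic acid, 37°C, 5 min, formic acid stop to pH 2.5. PGE2 extracted in ethyl acetate/hexane and measured by GC-MS/MS.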

Mus musculus [5] = species: Mus musculus; assay: Ratio of IC50 for COX-mediated PGE2 production in C57BL/6 mouse brain homogenate measured after 6 hrs in absence of FAAH inhibitor URB532 to IC50 for COX-mediated PGE2 production in C57BL/6 mouse brain homogenate measured after 6 hrs in presence of FAAH inhibitor URB532; type: tissue-based
Mus musculus [6] = species: Mus musculus; assay: Inhibition of PGE2 production in LPS-stimulated COX-2 knockout C57BL/6 mouse brain homogenate at 0.4 uM measured after 6 hrs; type: functional; method in brief: as §2
Mus musculus [7] = species: Mus musculus; assay: (§3) Inhibition of COX-mediated PGE2 production in C57BL/6 mouse brain homogenate; type: tissue-based; method in brief: as §1
[8] = as §3; type: tissue-based; method in brief: as §1
Mus musculus [9] = species: Mus musculus; assay: Inhibition of PGE2 production in LPS-stimulated COX-2 knockout C57BL/6 mouse brain homogenate measured after 6 hrs; type: functional; conditions: C57BL/6, Brain; method in brief: as §2
Mus musculus [10] = species: Mus musculus; assay: Inhibition of PGE2 production in LPS-stimulated COX-1 knockout C57BL/6 mouse brain homogenate measured after 6 hrs; type: functional; conditions: C57BL/6, Brain; method in brief: as §2
Mus musculus [11] = species: Mus musculus; assay: (§4) Inhibition of COX-mediated 6-keto-PGF1alpha production in C57BL/6 mouse brain homogenate; type: tissue-based; method in brief: as §1
[12] = as §4; type: tissue-based; method in brief: as §1
[13] = Inhibition of COX-mediated PGE2 production in C57BL/6 mouse brain homogenate measured after 6 hrs in presence of FAAH inhibitor URB532; type: tissue-based
[14] = Prodrug activation in C57BL/6 mouse CSF assessed as formation of arachidonoyl-4-methylaminoantipyrin at 600 mg/kg, po administered daily measured after 48 hrs; type: organism-based, Cerebrospinal fluid; parameters: dose 600 mg/kg, route oral; conditions: in vivo
Method in brief: (§5)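 Dipyrone was given in the drinking water, and mice were killed on day 2 (48 h) or day 5 (120 h) under isoflurane. Tissue was extracted with diisopropyl ether/ethyl acetate 1:3, dried and taken up in acetonitrile/water 9:1. The amides were measured by LC-MS/MS on a C18 column. Semi-quantification used external calibration with 10, 100 and 1000 pg standards.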

[15] = Prodrug activation in C57BL/6 mouse CSF assessed as formation of arachidonoyl-4-aminoantipyrin at 600 mg/kg, po administered daily measured after 120 hrs; type: organism-based, Cerebrospinal fluid; parameters: dose 600 mg/kg, route oral; conditions: in vivo; method in brief: as §5
Brain [16] = assay: Prodrug activation in FAAH wild type C57BL/6 mouse brain assessed as formation of arachidonoyl-4-aminoantipyrin at 600 mg/kg, po administered daily measured after 120 hrs; type: organism-based; parameters: dose 600 mg/kg, route oral; conditions: in vivo; method in brief: as §5
Spleen [17] = assay: Prodrug activation in C57BL/6 mouse spleen assessed as formation of arachidonoyl-4-methylaminoantipyrin at 600 mg/kg, po administered daily measured after 120 hrs; type: organism-based; parameters: dose 600 mg/kg, route oral; conditions: in vivo; method in brief: as §5
[18] = Prodrug activation in C57BL/6 mouse CSF assessed as formation of arachidonoyl-4-aminoantipyrin at 600 mg/kg, po administered daily measured after 48 hrs; type: organism-based, Cerebrospinal fluid; parameters: dose 600 mg/kg, route oral; conditions: in vivo; method in brief: as §5
Brain [19] = assay: Prodrug activation in FAAH wild type C57BL/6 mouse brain assessed as formation of arachidonoyl-4-aminoantipyrin at 600 mg/kg, po administered daily measured after 48 hrs; type: organism-based; parameters: dose 600 mg/kg, route oral; conditions: in vivo; method in brief: as §5
Spleen [20] = assay: Prodrug activation in C57BL/6 mouse spleen assessed as formation of arachidonoyl-4-aminoantipyrin at 600 mg/kg, po administered daily measured after 120 hrs; type: organism-based; parameters: dose 600 mg/kg, route oral; conditions: in vivo; method in brief: as §5
Brain [21] = assay: Prodrug activation in FAAH wild type C57BL/6 mouse brain assessed as formation of arachidonoyl-4-methylaminoantipyrin at 600 mg/kg, po administered daily measured after 48 hrs; type: organism-based; parameters: dose 600 mg/kg, route oral; conditions: in vivo; method in brief: as §5
Spleen [22] = assay: Prodrug activation in C57BL/6 mouse spleen assessed as formation of arachidonoyl-4-methylaminoantipyrin at 600 mg/kg, po administered daily measured after 48 hrs; type: organism-based; parameters: dose 600 mg/kg, route oral; conditions: in vivo; method in brief: as §5
[23] = Prodrug activation in C57BL/6 mouse CSF assessed as formation of arachidonoyl-4-methylaminoantipyrin at 600 mg/kg, po administered daily measured after 120 hrs; type: organism-based, Cerebrospinal fluid; parameters: dose 600 mg/kg, route oral; conditions: in vivo; method in brief: as §5
Brain [24] = assay: Prodrug activation in FAAH wild type C57BL/6 mouse brain assessed as formation of arachidonoyl-4-methylaminoantipyrin at 600 mg/kg, po administered daily measured after 120 hrs; type: organism-based; parameters: dose 600 mg/kg, route oral; conditions: in vivo; method in brief: as §5
Spleen [25] = assay: Prodrug activation in C57BL/6 mouse spleen assessed as formation of arachidonoyl-4-aminoantipyrin at 600 mg/kg, po administered daily measured after 48 hrs; type: organism-based; parameters: dose 600 mg/kg, route oral; conditions: in vivo; method in brief: as §5
[26] = molecular target: T2, Prostaglandin G/H synthase 1 (Mus musculus, UniProt P22437); assay: Inhibition of COX-1 in C57BL/6 mouse brain homogenate; type: tissue-based
T2 sequence (P22437 whole entry): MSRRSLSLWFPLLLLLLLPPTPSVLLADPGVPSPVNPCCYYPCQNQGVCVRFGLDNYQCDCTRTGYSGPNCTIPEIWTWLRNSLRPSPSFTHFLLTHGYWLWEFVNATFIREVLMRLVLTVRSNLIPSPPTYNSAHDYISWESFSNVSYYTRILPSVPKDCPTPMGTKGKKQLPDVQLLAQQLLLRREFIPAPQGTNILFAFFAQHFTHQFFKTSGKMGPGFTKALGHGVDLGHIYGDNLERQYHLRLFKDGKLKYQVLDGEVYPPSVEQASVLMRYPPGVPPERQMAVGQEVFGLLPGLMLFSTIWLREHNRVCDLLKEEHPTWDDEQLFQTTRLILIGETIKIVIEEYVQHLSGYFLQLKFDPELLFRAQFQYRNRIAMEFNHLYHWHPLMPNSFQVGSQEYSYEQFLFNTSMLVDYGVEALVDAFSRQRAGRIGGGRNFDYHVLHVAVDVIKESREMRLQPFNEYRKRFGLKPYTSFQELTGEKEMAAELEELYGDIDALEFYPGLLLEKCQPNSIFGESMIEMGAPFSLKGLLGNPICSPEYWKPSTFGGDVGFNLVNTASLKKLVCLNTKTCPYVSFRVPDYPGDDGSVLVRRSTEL
Method in brief: (§6)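 Brain homogenate from C57BL/6 mice was prepared on ice in 50 mM Tris pH 7.4 with 1 mM phenol and protease inhibitors. 20 µg of homogenate was incubated with inhibitor or vehicle. The reaction was started with 150 µM arachidonic acid at 37°C and stopped after 5 min with formic acid to pH 2.5. Prostanoids were extracted with ethyl acetate/hexane 7:1. PGE2 and 6-keto-PGF1α were measured by GC-MS/MS, and IC50 was determined.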

[27] = molecular target: T3, Prostaglandin G/H synthase 2 (Mus musculus, UniProt Q05769); assay: Inhibition of COX-2 in C57BL/6 mouse brain homogenate; type: tissue-based; method in brief: as §6
T3 sequence (Q05769 whole entry): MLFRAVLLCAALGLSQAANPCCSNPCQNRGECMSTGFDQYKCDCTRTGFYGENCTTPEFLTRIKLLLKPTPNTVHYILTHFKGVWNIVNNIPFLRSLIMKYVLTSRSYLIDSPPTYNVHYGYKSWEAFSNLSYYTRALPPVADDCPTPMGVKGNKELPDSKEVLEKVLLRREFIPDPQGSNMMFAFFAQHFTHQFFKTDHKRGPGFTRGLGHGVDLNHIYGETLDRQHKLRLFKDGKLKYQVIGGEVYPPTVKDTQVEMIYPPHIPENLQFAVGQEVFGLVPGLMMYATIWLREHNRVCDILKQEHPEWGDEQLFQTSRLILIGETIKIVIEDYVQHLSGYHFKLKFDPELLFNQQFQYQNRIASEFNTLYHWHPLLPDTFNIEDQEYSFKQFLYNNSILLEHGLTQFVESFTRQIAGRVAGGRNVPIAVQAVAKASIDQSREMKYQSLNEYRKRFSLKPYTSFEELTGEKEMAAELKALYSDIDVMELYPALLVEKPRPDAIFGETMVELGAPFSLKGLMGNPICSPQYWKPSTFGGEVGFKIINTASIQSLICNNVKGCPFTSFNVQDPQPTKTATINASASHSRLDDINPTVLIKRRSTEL

Compound: CCCCC/C=C\C/C=C\C/C=C\C/C=C\CCCC(=O)Nc1ccc(O)cc1
- EC50 [1]: 0.026 µM

Compound: CCCCC/C=C\C/C=C\C/C=C\C/C=C\CCCC(=O)Nc1c(C)n(C)n(-c2ccccc2)c1=O
- Ki (Cannabinoid receptor 2): 5.4 µM
- inhibition (Mus musculus [2]): inactive
- Ki (Cannabinoid receptor 1): 2.9 µM
- inhibition [3]: inactive

Compound: CCCCC/C=C\C/C=C\C/C=C\C/C=C\CCCC(=O)N(C)c1c(C)n(C)n(-c2ccccc2)c1=O
- Ki (Cannabinoid receptor 2): 3 µM
- inhibition (Mus musculus [4]): Active
- Ratio IC50 (Mus musculus [5]): > 200
- inhibition (Mus musculus [6]): 30%
- inhibition (Mus musculus [7]): Dose-dependent effect
- IC50 [8]: 13.2 µM
- IC50 (Mus musculus [9]): 0.107 µM
- IC50 (Mus musculus [10]): 0.355 µM
- Ki (Cannabinoid receptor 1): 7.8 µM
- inhibition (Mus musculus [11]): Dose-dependent effect
- IC50 [12]: 5.2 µM
- IC50 [13]: 0.058 µM

- Drug metabolism [14]: Active
- Drug metabolism [15]: Active
- Drug metabolism (Brain [16]): Active
- Drug metabolism (Spleen [17]): Active
- Drug metabolism [18]: Active
- Drug metabolism (Brain [19]): Active
- Drug metabolism (Spleen [20]): Active
- Drug metabolism (Brain [21]): Active
- Drug metabolism (Spleen [22]): Active
- Drug metabolism [23]: Active
- Drug metabolism (Brain [24]): Active
- Drug metabolism (Spleen [25]): Active
Compound: Cc1c(N(C)CS(=O)(=O)[O-])c(=O)n(-c2ccccc2)n1C.[Na+] [DIPYRONE SODIUM]

- IC50 [26]: 1000 µM
- IC50 [27]: 1000 µM
Compound: Cc1c(N)c(=O)n(-c2ccccc2)n1C [AMPYRONE]
